# Results collected from several papers.
# Medium: Caco-2
SMILES,conditions,Papp A→B
C[C@@H]1O[C@@H](OC[C@H]2O[C@@H](Oc3c(-c4ccc(OCCO)c(OCCO)c4)oc4cc(OCCO)cc(O)c4c3=O)[C@H](O)[C@@H](O)[C@@H]2O)[C@H](O)[C@H](O)[C@H]1O,"100 µg/mL, 2 h",6.15 ×10⁻⁶ cm/s
O=c1c2cc(Cl)c(CO)cc2[nH]c(=S)n1Cc1cccnc1,"10 µM, 90 min, pH 7.4",12.3 ×10⁻⁶ cm/s
O=c1c(-c2ccc(O)cc2)coc2cc(O)ccc12,"100 µg/mL, 2 h",27.4 ×10⁻⁶ cm/s
N#Cc1ccc(C[C@H](Nc2nnc(-c3ccc(F)cc3)s2)C(=O)N2CCc3ccccc32)cc1,"100 µM, 2 h",11.2 ×10⁻⁶ cm/s
N#C[C@@]1(c2ccc3c(N)ncnn23)O[C@H](CO)[C@@H](O)[C@H]1O,"10 µM, 2 h",3.8 ×10⁻⁶ cm/s
CCOCC(=O)N1CCC[C@H](C(=O)NCc2nc(-c3ccc(C#N)nc3)cs2)C1,pH 7.4,13 ×10⁻⁶ cm/s
N#Cc1ccc(C[C@H](Nc2c(Nc3ccc(Br)cc3)c(=O)c2=O)C(=O)N2CCc3ccccc32)cc1,"100 µM, 2 h",2 ×10⁻⁶ cm/s
CCCCCCOC(=O)NC(=N)c1ccc(NCc2nc3cc(C(=O)N(CCC(=O)OCC)c4ccccn4)ccc3n2C)cc1,"5 µM, 2 h",0.0021 ×10⁻⁶ cm/s
C[C@H]1O[C@@H](O[C@H]2[C@@H](O)C[C@H](O[C@H]3[C@@H](O)C[C@H](O[C@H]4CC[C@@]5(C)[C@H](CC[C@@H]6[C@@H]5C[C@@H](O)[C@]5(C)[C@@H](C7=CC(=O)OC7)CC[C@]65O)C4)O[C@@H]3C)O[C@@H]2C)C[C@H](O)[C@@H]1O,"10 µM, 2 h",0.48 ×10⁻⁶ cm/s
CN(C)CCc1c[nH]c2ccc(C[C@H]3COC(=O)N3)cc12,"5 µM, 2 h",0.56 ×10⁻⁶ cm/s
Cc1ccc2[nH]c(=S)n(Cc3cccnc3)c(=O)c2c1,"10 µM, 90 min, pH 7.4",35.4 ×10⁻⁶ cm/s
C[C@@H]1O[C@@H](OC[C@H]2O[C@@H](Oc3c(-c4ccc(O)c(O)c4)oc4cc(O)cc(O)c4c3=O)[C@H](O)[C@@H](O)[C@@H]2O)[C@H](O)[C@H](O)[C@H]1O,200 µg/mL,0.293 ×10⁻⁶ cm/s
O=c1cc(-c2ccc(O)c(O)c2)oc2cc(O)cc(O)c12,"100 µg/mL, 2 h",7.1 ×10⁻⁶ cm/s
CC[C@]1(O)C[C@@H]2CN(CCc3c([nH]c4ccccc34)[C@@](C(=O)OC)(c3cc4c(cc3OC)N(C)[C@H]3[C@@](O)(C(=O)OC)[C@H](OC(C)=O)[C@]5(CC)C=CCN6CC[C@]43[C@@H]65)C2)C1,"10 µM, 2 h",1.69 ×10⁻⁶ cm/s
N#Cc1ccc(C[C@H](NC(=O)Nc2ccc(F)cc2)C(=O)N2CCc3ccccc32)cc1,"100 µM, 2 h",49.3 ×10⁻⁶ cm/s
CN/C(=N/CCSCc1nc[nH]c1C)NC#N,"5 µM, 2 h",0.55 ×10⁻⁶ cm/s
CNC(C)(C)COCC(=O)N1CCC[C@H](C(=O)NCc2nc(-c3ccc(C(F)(F)F)cc3)cs2)C1,pH 7.4,0.19 ×10⁻⁶ cm/s
O=C(N[C@@H](c1ccccc1)[C@H]1CCCN1)C1=CN(c2ncnc3[nH]ccc23)CCS1,"10 µM, pH 6.5",< 0.3 ×10⁻⁶ cm/s
CC(C)(N)COCC(=O)N1CCC[C@H](C(=O)NCc2nc(-c3ccc(C(F)(F)F)cc3)cs2)C1,pH 7.4,0.18 ×10⁻⁶ cm/s
O=c1cc(-c2ccccc2)oc2cc(O)c(O)c(O)c12,"100 µg/mL, 2 h",9.23 ×10⁻⁶ cm/s
C[C@H]1[C@H](NC(=O)/C(=N\OC(C)(C)C(=O)O)c2csc(N)n2)C(=O)N1S(=O)(=O)O,"5 µM, 2 h",0.09 ×10⁻⁶ cm/s
COCC(=O)OCc1cc2[nH]c(=S)n(Cc3cccnc3)c(=O)c2cc1Cl,"10 µM, 90 min, pH 7.4",0.2 ×10⁻⁶ cm/s
COCC(=O)N1CCC[C@H](C(=O)NCc2nc(-c3ccccc3)cs2)C1,pH 7.4,52 ×10⁻⁶ cm/s
COC(=O)[C@H]1[C@H]2C[C@@H]3c4[nH]c5cc(OC)ccc5c4CCN3C[C@H]2C[C@@H](OC(=O)c2cc(OC)c(OC)c(OC)c2)[C@@H]1OC,"5 µM, 2 h",0.97 ×10⁻⁶ cm/s
COc1cc(NC(=O)Cn2cc(Cl)c3cc(F)c(-c4cnn(C)c4)cc32)cc(OC)c1OC,,0.08 ×10⁻⁶ cm/s
Oc1cc(O)c2c(c1)O[C@H](c1ccc(O)c(O)c1)[C@H](O)C2,"100 µg/mL, 2 h",1.26 ×10⁻⁶ cm/s
CC(=O)OCc1cc2[nH]c(=S)n(Cc3cccnc3)c(=O)c2cc1Cl,"10 µM, 90 min, pH 7.4",0.6 ×10⁻⁶ cm/s
O=c1cc(-c2ccc(O)cc2)oc2c([C@@H]3O[C@H](CO)[C@@H](O)[C@H](O)[C@H]3O)c(O)cc(O)c12,100 µg/mL,0.316 ×10⁻⁶ cm/s
O=C(NCc1nc(-c2ccc(C(F)(F)F)cc2)cs1)[C@H]1CCCN(C(=O)CO[C@H]2CCCNC2)C1,pH 7.4,0.15 ×10⁻⁶ cm/s
CN(C)CC(=O)OCc1cc2[nH]c(=S)n(Cc3cccnc3)c(=O)c2cc1Cl,"10 µM, 90 min, pH 7.4",42.5 ×10⁻⁶ cm/s
COc1cc(C2Oc3cc([C@H]4Oc5cc(O)cc(O)c5C(=O)[C@@H]4O)ccc3OC2CO)ccc1O (stereo partly drawn),"100 µg/mL, 2 h",19 ×10⁻⁶ cm/s
O=c1c(O[C@@H]2O[C@H](CO)[C@H](O)[C@H](O)[C@H]2O)c(-c2ccc(O)c(O)c2)oc2cc(O)cc(O)c12,50 µg/mL,0.256 ×10⁻⁶ cm/s
COc1ccc(-c2coc3cc(O)ccc3c2=O)cc1,"100 µg/mL, 2 h",4.66 ×10⁻⁶ cm/s
O=C(NCc1nc(-c2ccc(C(F)(F)F)cc2)cs1)[C@H]1CCCN(C(=O)COCCN2CCCCC2)C1,pH 7.4,3.9 ×10⁻⁶ cm/s
C[C@@H]1O[C@@H](O[C@H]2[C@H](Oc3cc(O)c4c(c3)O[C@H](c3ccc(O)cc3)CC4=O)O[C@H](CO)[C@@H](O)[C@@H]2O)[C@H](O)[C@H](O)[C@H]1O,"100 µg/mL, 2 h",21 ×10⁻⁶ cm/s
Nc1nc2c(ncn2COCCO)c(=O)[nH]1,"5 µM, 2 h",0.18 ×10⁻⁶ cm/s
